Data reported in ChEMBL document CHEMBL2331391, “Peroxisome proliferator-activated receptor-γ mediates the anti-inflammatory effect of 3-hydroxy-4-pyridinecarboxylic acid derivatives: synthesis and biological evaluation” (Eur J Med Chem, 2013).
The source made the active and inactive calls. The calls are words filed in the database; no cut-off is given here.

Assays:
Macrophage [1] = experiment: Antiinflammatory activity in human macrophages assessed as inhibition of LPS-induced IL-8 release at 10 uM preincubated for 30 mins before LPS-challenge measured after 24 hrs post challenge by ELISA; format: functional, cell-based
How it was run: (§1)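 Human blood PBMC-derived macrophages were used after 10 days of culture. Purity >95% (esterase, CD14, morphology). Cells were pretreated 30 min at 37 °C with compound, then given 100 ng/mL LPS (S. enteritidis) for 24 h. TNFα, IL-1β and IL-8 in conditioned medium were measured by ELISA. Working solutions were endotoxin-tested by LAL (<3 pg/mL).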

Macrophage [2] = experiment: Antiinflammatory activity in human macrophages assessed as inhibition of LPS-induced IL-1beta release at 10 uM preincubated for 30 mins before LPS-challenge measured after 24 hrs post challenge by ELISA; format: functional, cell-based; how it was run: as §1
Macrophage [3] = experiment: Antiinflammatory activity in human macrophages assessed as inhibition of LPS-induced TNFalpha release at 10 uM preincubated for 30 mins before LPS-challenge measured after 24 hrs post challenge by ELISA; format: functional, cell-based; how it was run: as §1
Macrophage [4] = experiment: Antiinflammatory activity in human macrophages assessed as inhibition of LPS-induced IL8 mRNA transcript accumulation at 10 uM preincubated for 30 mins before LPS-challenge measured after 24 hrs post challenge by quantitative PCR analysis; format: functional, cell-based
How it was run: (§2)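 Monocyte-derived human macrophages were pretreated with 10 µM compound, then stimulated with LPS for 24 h. RNA was extracted and TNFα and IL8 transcripts were quantified by real-time RT-PCR with UPL probes. GAPDH served as reference gene.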

Macrophage [5] = experiment: Antiinflammatory activity in human macrophages assessed as inhibition of LPS-induced TNFalpha mRNA transcript accumulation at 10 uM preincubated for 30 mins before LPS-challenge measured after 24 hrs post challenge by quantitative PCR analysis; format: functional, cell-based; how it was run: as §2
[6] = Antiinflammatory activity in human macrophages assessed as inhibition of LPS-induced IL8 release at 10 '-3 uM preincubated for 30 mins before LPS-challenge measured after 24 hrs post challenge by ELISA (reference value: 7.86 +/-0.17 ng/ml); format: functional, Macrophage; how it was run: as §1
[7] = Antiinflammatory activity in human macrophages assessed as inhibition of LPS-induced IL8 release at 10 '-2 uM preincubated for 30 mins before LPS-challenge measured after 24 hrs post challenge by ELISA (reference value: 7.86 +/-0.17 ng/ml); format: functional, Macrophage; how it was run: as §1
[8] = Antiinflammatory activity in human macrophages assessed as inhibition of LPS-induced IL8 release at 1 uM preincubated for 30 mins before LPS-challenge measured after 24 hrs post challenge by ELISA (reference value: 7.86 +/-0.17 ng/ml); format: functional, Macrophage; how it was run: as §1
[9] = Antiinflammatory activity in human macrophages assessed as inhibition of LPS-induced IL8 release at 5 uM preincubated for 30 mins before LPS-challenge measured after 24 hrs post challenge by ELISA (reference value: 7.86 +/-0.17 ng/ml); format: functional, Macrophage; how it was run: as §1
[10] = Antiinflammatory activity in human macrophages assessed as inhibition of LPS-induced IL8 release at 10 uM preincubated for 30 mins before LPS-challenge measured after 24 hrs post challenge by ELISA (reference value: 7.86 +/-0.17 ng/ml); format: functional, Macrophage; how it was run: as §1
[11] = Antiinflammatory activity in human macrophages assessed as inhibition of LPS-induced IL8 release at 100 uM preincubated for 30 mins before LPS-challenge measured after 24 hrs post challenge by ELISA (reference value: 7.86 +/-0.17 ng/ml); format: functional, Macrophage; how it was run: as §1
[12] = Antiinflammatory activity in human macrophages assessed as inhibition of LPS-induced TNFalpha release at 10 '-3 uM preincubated for 30 mins before LPS-challenge measured after 24 hrs post challenge by ELISA (reference value: 1682 +/-190 ng/ml); format: functional, Macrophage; how it was run: as §1
[13] = Antiinflammatory activity in human macrophages assessed as inhibition of LPS-induced TNFalpha release at 10 '-2 uM preincubated for 30 mins before LPS-challenge measured after 24 hrs post challenge by ELISA (reference value: 1682 +/-190 ng/ml); format: functional, Macrophage; how it was run: as §1
[14] = Antiinflammatory activity in human macrophages assessed as inhibition of LPS-induced TNFalpha release at 1 uM preincubated for 30 mins before LPS-challenge measured after 24 hrs post challenge by ELISA (reference value: 1682 +/-190 ng/ml); format: functional, Macrophage; how it was run: as §1
[15] = Antiinflammatory activity in human macrophages assessed as inhibition of LPS-induced TNFalpha release at 5 uM preincubated for 30 mins before LPS-challenge measured after 24 hrs post challenge by ELISA (reference value: 1682 +/-190 ng/ml); format: functional, Macrophage; how it was run: as §1
[16] = Antiinflammatory activity in human macrophages assessed as inhibition of LPS-induced TNFalpha release at 10 uM preincubated for 30 mins before LPS-challenge measured after 24 hrs post challenge by ELISA (reference value: 1682 +/-190 ng/ml); format: functional, Macrophage; how it was run: as §1
[17] = Antiinflammatory activity in human macrophages assessed as inhibition of LPS-induced TNFalpha release at 100 uM preincubated for 30 mins before LPS-challenge measured after 24 hrs post challenge by ELISA (reference value: 1682 +/-190 ng/ml); format: functional, Macrophage; how it was run: as §1
[18] = Cytotoxicity against human macrophages at 10 '4 uM after 72 hrs by MTT assay; format: cell-based; details: macrophage
[19] = Cytotoxicity against human macrophages at 10 '5 uM after 72 hrs by MTT assay; format: cell-based; details: macrophage
[20] = Cytotoxicity against human macrophages up to 100 uM after 72 hrs by MTT assay; format: cell-based; details: macrophage
[21] = molecular target: Transcription factor p65 (Mus musculus) (UniProt Q04207); experiment: Inhibition of LPS-induced p65 NF-kappaB phosphorylation in mouse CMT93 cells at 10 uM preincubated for 30 mins before LPS-challenge measured after 6 hrs post challenge by Western blot analysis; format: cell-based
How it was run: (§3)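 CMT-93 cells were pretreated with 10 µM compound and stimulated with LPS for 6 h. Lysates were run on 10% SDS-PAGE and transferred to PVDF. Blots were probed overnight at 4 °C for phospho-p65, IκBα or COX-2 (1:1000), with HRP detection.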

Mus musculus [22] = experiment: Antiinflammatory activity in DSS-induced C57Bl/6 mouse colitis model assessed as inhibition IL-1beta level in colonic homogenate at 400 mg/kg/day administered intragastrically for 7 days; format: functional, organism-based
How it was run: (§4)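 Male C57Bl/6J mice, 8–10 per group, dosed intragastrically daily for 7 days at 400 mg/kg/day (vehicle 100 µL). From day 2, drinking water carried 3.5% w/vol DSS. Killed 5 days after colitis induction. Full-thickness proximal colon homogenised for MPO activity and IL-1β protein.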

Mus musculus [23] = experiment: Antiinflammatory activity in DSS-induced C57Bl/6 mouse colitis model assessed as inhibition MPO activity in colonic homogenate at 400 mg/kg/day administered intragastrically for 7 days; format: functional; details: C57Bl/6, po, 168 h, route intragastric; how it was run: as §4
CMT93 [24] = experiment: Increase in ROS production in LPS-stimulated mouse CMT93 cells at 10 uM preincubated for 30 mins before LPS-challenge measured after 24 hrs post challenge by DCFDA fluorescence assay in presence of PPAR-gamma antagonist PD68235; format: functional, cell-based
CMT93 [25] = experiment: Increase in ROS production in LPS-stimulated mouse CMT93 cells at 10 uM preincubated for 30 mins before LPS-challenge measured after 24 hrs post challenge by DCFDA fluorescence assay in presence of alpha-tocopherol; format: functional, cell-based
CMT93 [26] = experiment: Increase in ROS production in mouse CMT93 cells at 10 uM measured after 30 mins by DCFDA fluorescence assay (reference value: 2.64 %); format: functional, cell-based
CMT93 [27] = experiment: Increase in ROS production in LPS-stimulated mouse CMT93 cells at 10 uM preincubated for 30 mins before LPS-challenge measured after 30 mins post challenge by DCFDA fluorescence assay (reference value: 2.64 %); format: functional, cell-based
[28] = molecular target: T1, Peroxisome proliferator-activated receptor gamma (Mus musculus) (UniProt P37238); experiment: Induction of PPAR-gamma promoter activity in LPS-stimulated mouse CMT93 cells at 10 uM preincubated for 30 mins before LPS-challenge measured after 6 hrs post challenge by luciferase reporter gene assay; format: cell-based
T1 sequence (whole entry): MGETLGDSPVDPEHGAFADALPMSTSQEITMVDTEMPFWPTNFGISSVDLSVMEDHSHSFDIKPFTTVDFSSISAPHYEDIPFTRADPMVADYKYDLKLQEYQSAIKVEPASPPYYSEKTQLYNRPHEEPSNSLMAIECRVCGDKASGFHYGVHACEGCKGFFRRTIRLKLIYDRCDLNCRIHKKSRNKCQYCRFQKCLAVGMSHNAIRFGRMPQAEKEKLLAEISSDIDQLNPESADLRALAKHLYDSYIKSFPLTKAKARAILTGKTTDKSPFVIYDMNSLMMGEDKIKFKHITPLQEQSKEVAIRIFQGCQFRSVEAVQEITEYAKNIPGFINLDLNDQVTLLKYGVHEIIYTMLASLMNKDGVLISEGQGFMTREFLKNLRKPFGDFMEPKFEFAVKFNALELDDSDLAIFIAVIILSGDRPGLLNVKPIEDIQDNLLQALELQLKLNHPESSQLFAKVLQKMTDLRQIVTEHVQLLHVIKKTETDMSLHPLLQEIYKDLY
How it was run: (§5)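 CMT-93 cells (1×10⁵/well) were transfected with an NF-κB or PPRE luciferase reporter plus CMV-β-Gal. At 24 h they were treated with compound for 30 min, then with 100 ng/mL LPS for 6 h. Cells were lysed in Tris/EDTA/DTT/Triton buffer and supernatant luciferase was read by luminometer. Results are fold over untreated cells.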

[29] = molecular target: T1, Peroxisome proliferator-activated receptor gamma (Mus musculus); experiment: Induction of PPAR-gamma promoter activity in mouse CMT93 cells at 10 uM by luciferase reporter gene assay; format: cell-based; how it was run: as §5
Macrophage [30] = experiment: Antiinflammatory activity in human macrophages assessed as inhibition of LPS-induced increase in IL8 level at 10 uM preincubated for 30 mins before LPS-challenge measured after 24 hrs post challenge by ELISA in presence of PPAR-gamma antagonist PD68235; format: functional, cell-based
How it was run: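 Human macrophages were pre-exposed to 20 µM PPARγ antagonist PD68235 alongside 10 µM compound, then challenged with 100 ng/mL LPS. After 24 h, IL8 protein in conditioned medium was measured by ELISA.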

Macrophage [31] = experiment: Antiinflammatory activity in human macrophages assessed as inhibition of LPS-induced increase in TNFalpha mRNA transcript at 10 uM preincubated for 30 mins before LPS-challenge measured after 24 hrs post challenge by quantitative PCR analysis in presence of PPAR-gamma antagonist PD68235; format: functional, cell-based
Macrophage [32] = experiment: Increase in PPAR-gamma mRNA transcript level in human macrophages at 10 uM by quantitative PCR analysis; format: functional, cell-based
[33] = molecular target: Transcription factor p65 (Mus musculus) (UniProt Q04207); experiment: Inhibition of LPS-induced p65 NF-kappaB activation in mouse CMT93 cells assessed as inhibition of in COX-2 expression at 10 uM preincubated for 30 mins before LPS-challenge measured after 6 hrs post challenge by Western blot analysis; format: cell-based; how it was run: as §3
[34] = molecular target: Transcription factor p65 (Mus musculus) (UniProt Q04207); experiment: Inhibition of LPS-induced p65 NF-kappaB promoter activation in mouse CMT93 cells at 10 uM preincubated for 30 mins before LPS-challenge measured after 6 hrs post challenge by luciferase reporter gene assay; format: cell-based; how it was run: as §5
[35] = molecular target: Transcription factor p65 (Mus musculus) (UniProt Q04207); experiment: Inhibition of LPS-induced p65 NF-kappaB activation in mouse CMT93 cells assessed as inhibition of in IkBalpha degradation at 10 uM preincubated for 30 mins before LPS-challenge measured after 6 hrs post challenge by Western blot analysis; format: cell-based; how it was run: as §3

Sequence of Transcription factor p65 (Mus musculus) (Q04207 whole entry): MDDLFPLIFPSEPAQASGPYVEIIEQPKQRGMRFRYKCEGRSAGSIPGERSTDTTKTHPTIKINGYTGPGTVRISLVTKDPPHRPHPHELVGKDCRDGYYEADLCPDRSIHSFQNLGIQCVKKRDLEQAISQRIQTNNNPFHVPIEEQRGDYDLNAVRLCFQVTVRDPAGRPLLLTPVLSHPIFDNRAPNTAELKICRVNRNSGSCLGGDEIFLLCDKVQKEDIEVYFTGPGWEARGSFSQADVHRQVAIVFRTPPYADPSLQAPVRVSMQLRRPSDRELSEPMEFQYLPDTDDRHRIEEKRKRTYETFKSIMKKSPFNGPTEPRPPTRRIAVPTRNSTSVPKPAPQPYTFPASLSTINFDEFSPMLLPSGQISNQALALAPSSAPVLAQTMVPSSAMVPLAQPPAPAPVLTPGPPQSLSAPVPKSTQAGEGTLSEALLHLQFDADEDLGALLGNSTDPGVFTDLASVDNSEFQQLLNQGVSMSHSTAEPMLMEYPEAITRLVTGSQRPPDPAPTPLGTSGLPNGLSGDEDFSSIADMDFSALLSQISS

O=C(O)c1ccccc1O
inhibition (Macrophage [1]): Active
inhibition (Macrophage [2]): Active
inhibition (Macrophage [3]): Active

C[n+]1ccc(C(=O)O)c(O)c1.[Cl-]
inhibition (Macrophage [4]): Active
inhibition (Macrophage [5]): Active
Activity [6]: 7.98 ng/mL
Activity [7]: 7.56 ng/mL
Activity [8]: 7.32 ng/mL
Activity [9]: 7.34 ng/mL
Activity [10]: 5.4 ng/mL
Activity [11]: 4.43 ng/mL
Activity [12]: 1689 ng/mL
Activity [13]: 1654 ng/mL
Activity [14]: 1651 ng/mL
Activity [15]: 1738 ng/mL
Activity [16]: 1084 ng/mL
Activity [17]: 1069 ng/mL
inhibition (Macrophage [1]): Active
inhibition (Macrophage [2]): Active
inhibition (Macrophage [3]): Active
Activity [18]: Toxic
Activity [19]: Toxic
Activity [20]: Non-toxic
inhibition [21]: Active
inhibition (Mus musculus [22]): Active
inhibition in vivo at 400 mg/kg/day (Mus musculus [23]): 56%
Activity (CMT93 [24]): inactive
Activity (CMT93 [25]): inactive
Activity (CMT93 [26]): Active
Activity (CMT93 [27]): Active
Activity [28]: Active
Activity [29]: Active
inhibition (Macrophage [30]): Active
inhibition (Macrophage [31]): inactive
Activity (Macrophage [32]): Active
inhibition [33]: Active
inhibition [34]: Active
inhibition [35]: Active

Cc1nccc(C(=O)O)c1O
inhibition (Macrophage [1]): inactive
inhibition (Macrophage [2]): inactive
inhibition (Macrophage [3]): inactive
Activity [18]: Toxic
Activity [19]: Toxic
Activity [20]: Non-toxic

CCc1nccc(C(=O)O)c1O
inhibition (Macrophage [1]): inactive
inhibition (Macrophage [2]): inactive
inhibition (Macrophage [3]): inactive

CC(=O)Oc1ccccc1C(=O)O
inhibition (Macrophage [1]): Active
inhibition (Macrophage [2]): Active
inhibition (Macrophage [3]): Active
